The source of these data is ChEMBL document CHEMBL1177816, “Epsilon substituted lysinol derivatives as HIV-1 protease inhibitors” (Bioorg Med Chem Lett, 2010).

Data set [1] has as its system Human immunodeficiency virus 1. Kind of data set: Antiviral activity against HIV1 3B infected in human MT4 cells assessed as inhibition of viral spread after 3 days by p24 antigen ELISA in presence of 10% fetal bovine serum. The data set is classed as functional. In short, it runs like this:
(§1)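 MT-4 cells kept in RPMI 1640 with 10% heat-inactivated FBS were infected en masse with HIV-1 IIIb at multiplicity 0.01 for 24 h, then washed and plated. Serial twofold inhibitor dilutions were added and cultures ran 3 more days. Spread was read by p24 core antigen ELISA. Line 2 used 10% FBS; line 3 used cells resuspended in 50% normal human serum, giving a serum-adjusted IC95.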
In general terms: ELISA stands for enzyme-linked immunosorbent assay.

In data set [2] the target is Protease (Human immunodeficiency virus 1, UniProt Q9YQ12). Nature of the data set: Inhibition of HIV1 protease.
Protease, sequence (Q9YQ12 whole entry): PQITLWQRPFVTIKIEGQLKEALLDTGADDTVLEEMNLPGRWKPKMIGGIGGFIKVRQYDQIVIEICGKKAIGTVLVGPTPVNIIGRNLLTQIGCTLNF
In data set [3] the test system is Human immunodeficiency virus 1. Nature of the data set: Antiviral activity against HIV1 3B infected in human MT4 cells assessed as inhibition of viral spread after 3 days by p24 antigen ELISA in presence of 50% normal human serum. The data set is classed as functional. An outline of the steps:
as §1

Data set [4] is described as follows: AUC in Beagle dog at 4 mg/kg, po. Type of data set: ADME, organism-based, Canis lupus familiaris. Further details: dose 4 mg/kg, route oral. As to conditions: plasma. An outline of the steps:
(§2)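 Beagle dogs received 4 mg/kg orally in PEG 400. Plasma drug levels (nM) were measured over 24 h, including the 24 h trough, and oral half-life was calculated from the plasma concentration profile.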

Data set [5] can be described thus: Half life in Beagle dog at 4 mg/kg, po. On the set-up: dose 4 mg/kg, route oral. Type of data set: ADME, organism-based, Canis lupus familiaris. The note with it: in vivo. In short, it runs like this:
as §2

Data set [6] in a line: Trough plasma concentration in Beagle dog at 4 mg/kg after 24 hrs. On the set-up: dose 4 mg/kg. Type of data set: ADME, organism-based, Canis lupus familiaris. In short, it runs like this:
as §2

As to `COC(=O)N[C@H](C(=O)N[C@@H](CCC[C@@H](CO)N(CCC(C)C)S(=O)(=O)c1ccc(N)cc1)C(C)C)C(c1ccccc1)c1ccccc1`, the “Inhibition of viral spread” value in data set [1] was 37 nM. In data set [2], the IC50 was found to be 100 pM.
On to `COC(=O)N[C@H](C(=O)NCCCC[C@@H](CO)N(CCC(C)C)S(=O)(=O)c1ccc(N)cc1)C(c1ccccc1)c1ccccc1`, for which, in data set [1], the “Inhibition of viral spread” value was found to be 12 nM. In data set [2], this compound displayed an IC50 of 30 pM. In addition, in data set [3], the Virucidal is 130 nM.
Consider `COC(=O)N[C@H](C(=O)N[C@H](CO)CCC[C@@H](CO)N(CCC(C)C)S(=O)(=O)c1ccc(N)cc1)C(c1ccccc1)c1ccccc1`, for which the “Inhibition of viral spread” value in data set [1] was determined as 230 nM. Further, the IC50 in data set [2] was found to be 13 pM.
In the case of `CC[C@@H](CCC[C@@H](CO)N(CCC(C)C)S(=O)(=O)c1ccc(N)cc1)NC(=O)[C@@H](NC(=O)OC)C(c1ccccc1)c1ccccc1`, in data set [1], the “Inhibition of viral spread” value amounted to 10 nM. In data set [4], the AUC worked out at 1.05 µM·h. Further, the half-life in data set [5] was 6 h. This compound came in with an IC50 in data set [2] of 16 pM. This compound also came in with a concentration at 24 h in data set [6] of 5.1 nM. Besides, the Virucidal in data set [3] is on record as 74 nM.
Take `COC(=O)N[C@H](C(=O)NCCCC[C@@H](CO)N(CC(C)C)S(=O)(=O)c1ccc(N)cc1)C(c1ccccc1)c1ccccc1` [PPL-100]: the IC50 in data set [2] is 500 pM.
As for `COC(=O)N[C@H](C(=O)N[C@H](C)CCC[C@@H](CO)N(CCC(C)C)S(=O)(=O)c1ccc(N)cc1)C(c1ccccc1)c1ccccc1`, the “Inhibition of viral spread” value in data set [1] turned out to be 98 nM. The compound also yielded a half-inhibitory concentration (IC50) in data set [2] of 400 pM.
`COC(=O)N[C@H](C(=O)N[C@@H](C)CCC[C@@H](CO)N(CCC(C)C)S(=O)(=O)c1ccc(N)cc1)C(c1ccccc1)c1ccccc1`: the “Inhibition of viral spread” value in data set [1] was 6.6 nM. Further, the AUC in data set [4] turned out to be 0.32 µM·h. Moreover, the concentration at 24 h in data set [6] was 2 nM. The Virucidal in data set [3] is recorded as 120 nM.
Consider `CCC[C@@H](CCC[C@@H](CO)N(CCC(C)C)S(=O)(=O)c1ccc(N)cc1)NC(=O)[C@@H](NC(=O)OC)C(c1ccccc1)c1ccccc1`, for which the “Inhibition of viral spread” value in data set [1] was 56 nM. In addition, the IC50 in data set [2] came out at 100 pM.

The IC50 is the concentration needed to halve the response being measured. Low readings indicate inhibition by little substance, high ones a need for much substance. Usually AUC stands for the area under the concentration-time curve, a measure of exposure. The term half-life denotes how long it takes for the measured level to halve. High values mean slow loss, low ones fast loss.
